# Experimental data: PMC10445456 (Virus Research, 2023)
# Experiments:
# vCDK/pUL97 = molecular target: T1, vCDK/pUL97 (Human cytomegalovirus, UniProt P16788); test: qSox-IVKA of immunoprecipitated pUL97-Flag; format: biochemical, HCMV
# T1 sequence (P16788 1-707): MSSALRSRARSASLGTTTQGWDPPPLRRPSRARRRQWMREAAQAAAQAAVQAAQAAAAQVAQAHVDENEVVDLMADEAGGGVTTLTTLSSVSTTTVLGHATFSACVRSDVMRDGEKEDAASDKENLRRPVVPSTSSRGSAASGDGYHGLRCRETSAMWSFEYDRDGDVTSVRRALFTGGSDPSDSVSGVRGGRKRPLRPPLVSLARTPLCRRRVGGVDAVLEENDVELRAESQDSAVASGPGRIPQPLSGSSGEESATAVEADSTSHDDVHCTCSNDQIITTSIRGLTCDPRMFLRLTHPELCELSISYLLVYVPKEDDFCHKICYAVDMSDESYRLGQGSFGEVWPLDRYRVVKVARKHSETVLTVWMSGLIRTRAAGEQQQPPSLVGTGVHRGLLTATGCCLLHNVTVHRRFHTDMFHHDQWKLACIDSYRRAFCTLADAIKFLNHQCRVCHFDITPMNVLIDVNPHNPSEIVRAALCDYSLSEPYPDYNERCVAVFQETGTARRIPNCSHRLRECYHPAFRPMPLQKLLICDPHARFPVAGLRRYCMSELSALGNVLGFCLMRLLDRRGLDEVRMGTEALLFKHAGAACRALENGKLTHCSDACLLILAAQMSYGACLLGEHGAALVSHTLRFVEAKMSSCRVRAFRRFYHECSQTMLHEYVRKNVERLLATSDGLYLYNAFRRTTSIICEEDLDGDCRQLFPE
# pUL97-Flag/CDK7 = pUL97-Flag/CDK7 (Homo sapiens, UniProt P50613); test: qSox-IVKA of coimmunoprecipitated pUL97-Flag/CDK7, pUL97-specific sensor peptide; format: biochemical, HCMV / human; conditions: 0.01 µM LDC4297
# Chain of pUL97-Flag/CDK7 (P50613 whole entry): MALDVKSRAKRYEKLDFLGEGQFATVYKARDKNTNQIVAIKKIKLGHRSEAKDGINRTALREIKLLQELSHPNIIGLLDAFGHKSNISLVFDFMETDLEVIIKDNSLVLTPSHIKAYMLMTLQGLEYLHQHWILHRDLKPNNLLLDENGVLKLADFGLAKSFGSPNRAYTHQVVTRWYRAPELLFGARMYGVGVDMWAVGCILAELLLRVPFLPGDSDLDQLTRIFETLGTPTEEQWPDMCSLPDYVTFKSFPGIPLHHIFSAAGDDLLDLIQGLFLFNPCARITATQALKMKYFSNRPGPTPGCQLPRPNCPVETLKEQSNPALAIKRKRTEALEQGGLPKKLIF
# Chain of pUL97-Flag/CDK7 (P51946 whole entry partner): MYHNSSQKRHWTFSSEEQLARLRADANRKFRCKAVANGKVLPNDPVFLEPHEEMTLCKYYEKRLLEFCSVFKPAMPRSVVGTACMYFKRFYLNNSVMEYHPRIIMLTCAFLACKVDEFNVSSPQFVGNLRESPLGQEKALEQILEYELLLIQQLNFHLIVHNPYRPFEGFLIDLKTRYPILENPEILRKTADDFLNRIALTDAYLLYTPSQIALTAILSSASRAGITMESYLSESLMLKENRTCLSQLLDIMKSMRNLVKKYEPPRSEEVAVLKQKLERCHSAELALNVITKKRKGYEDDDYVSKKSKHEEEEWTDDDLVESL
# Chain of pUL97-Flag/CDK7 (P51948 whole entry partner): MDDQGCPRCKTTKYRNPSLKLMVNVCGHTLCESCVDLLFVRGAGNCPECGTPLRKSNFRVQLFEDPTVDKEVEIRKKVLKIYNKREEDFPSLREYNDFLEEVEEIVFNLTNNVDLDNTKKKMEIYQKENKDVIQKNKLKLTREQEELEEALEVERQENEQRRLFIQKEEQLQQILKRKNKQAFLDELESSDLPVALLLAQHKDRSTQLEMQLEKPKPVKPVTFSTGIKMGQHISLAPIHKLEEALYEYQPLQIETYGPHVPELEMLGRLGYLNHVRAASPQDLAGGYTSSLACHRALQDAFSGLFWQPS
# human CDK7 = human CDK7 (Homo sapiens, UniProt P50613); test: qSox-IVKA of immunoprecipitated CDK7; format: biochemical
# Chain of human CDK7 (P50613 whole entry): as the sequence (P50613 whole entry) above
# Chain of human CDK7 (P51946 whole entry partner): as the sequence (P51946 whole entry partner) above
# Chain of human CDK7 (P51948 whole entry partner): as the sequence (P51948 whole entry partner) above
# CDK7 + pUL97-Flag = molecular target: T2, CDK7 + pUL97-Flag (Human cytomegalovirus, UniProt P16788); test: qSox-IVKA of CDK7 + pUL97-Flag samples, CDK7-specific sensor peptide; format: biochemical, human / HCMV; conditions: 0.35 µM MBV
# T2 sequence (P16788 1-707): T1 sequence (P16788 1-707)
# Outline: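 293T cells were transfected with pUL97-Flag or empty vector. At 2 d p.t., CDK7 and/or pUL97-Flag were immunoprecipitated, with a mouse Fc pseudo-IP as control. Eluate in HEPES pH 7.5 enzyme buffer was added to a reaction mix (final 1.0 mM ATP, 10 mM MgCl2, 15 µM CDK7 Sox sensor peptide AQT0459). Fluorescence (Ex355/Em480) was read kinetically at 30°C for about 80 min, in triplicate. Fc/empty-vector background was subtracted and Wb normalization factors applied. Combined-IP activity was related to CDK7 single IP, or pUL97-only activity was subtracted. 0.35 µM test compound or DMSO was added to combined samples. Data are from one representative biological replicate.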
# [1] = test system: HCMV-infected TEV-1 cells (cyclin H mRNA); test: cyclin H mRNA levels by one-step RT-qPCR in HCMV Merlin-infected TEV-1 cells; format: cell-based, human; conditions: 1 µM MBV, HCMV Merlin MOI 0.5
# CDK7 pSer164 and pThr170 = test: Wb of CDK7 T-loop phosphorylation in HCMV AD169-infected HFFs; format: cell-based, human; conditions: 0.35 µM MBV from 24 h p.i., harvested 3 d p.i., HCMV AD169 MOI 0.5
# Outline: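 HFFs in T75 flasks were infected 1 d after seeding with HCMV AD169, UL97 K355Δ kinase-dead mutant (MOI 0.5) or mock; inoculum was replaced after 90 min at 37°C. AD169-infected cells received 0.35 µM test compound or DMSO at 24 h p.i. Cells were harvested 3 d p.i. for SDS-PAGE/Wb with phosphosite-specific antibodies against CDK7 pSer164 and pThr170.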
# [2] = test system: HCMV-infected HFFs (cyclin H mRNA); test: cyclin H mRNA levels by one-step RT-qPCR in HCMV Merlin-infected HFFs; format: cell-based, human; conditions: 1 µM MBV, HCMV Merlin MOI 0.5, 7 d p.i.
compound,measurement,setting,value
CC(C)c1cnn2c(NCc3ccccc3-n3cccn3)nc(OC3CCCNC3)nc12 (stereo not shown) [LDC4297],inhibitory effect on pUL97 activity,vCDK/pUL97; 5 µM LDC4297,did not affect pUL97 kinase activity
same,change in pUL97 activity upon inhibition of CDK7,pUL97-Flag/CDK7,no change in pUL97 activity
same,effect on CDK7 activity,human CDK7; applied concentration of LDC4297 in the IVKA (5 µM),completely blocked CDK7 activity
"CC(C)Nc1nc2cc(Cl)c(Cl)cc2n1[C@H]1O[C@@H](CO)[C@H](O)[C@@H]1O [MBV, maribavir]",pUL97-mediated increased CDK7 kinase activity (trans-stimulation),CDK7 + pUL97-Flag,abolished
same,reduction of the HCMV-induced increase of cyclin H mRNA levels,[1],68%
same,pUL97 kinase activity reduced to,vCDK/pUL97; 0.35 µM,50%
same,CDK7 phosphomarkers pSer164 and pThr170,CDK7 pSer164 and pThr170,modest increase
same,effect on CDK7 activity,human CDK7; 0.35 µM MBV,not inhibited
same,reduction of the HCMV-induced increase of cyclin H mRNA levels,[2],28%
"recombinant cyclin H: recombinant human cyclin H, full-length, GST-tag, expressed in insect cells (ABIN6699744)",increase of in vitro kinase activity of pUL97,vCDK/pUL97; exogenous addition of 100 nM recombinant cyclin H,31.5%
